The test system of data set [1] is Beta-TC6. Nature of the data set: Percentage insulin release in vitro in beta-TC6 cells. The format is functional. The following applies: Mus musculus. In outline: (§1)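 βTC6 cells, 5 × 10⁴/well, grown 3 days in DMEM + 10% FCS, 11 mM glucose, 20 mM Hepes. Washed twice in NN buffer with 0.1% BSA, preincubated 60 min, then 3 h with 22 mM glucose, 0.1 mM IBMX and serial compound dilutions. Insulin in supernatant measured by in-house ELISA (guinea pig anti-insulin, rat insulin standard). Reference compound as positive control.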

Data set [2] deals with T1, Sulfonylurea receptor 1, Kir6.2 (Homo sapiens, UniProt Q09428+Q14654). Briefly: Inhibition of [3H]glibenclamide binding to HEK293 cells co-expressing human Sulfonylurea receptor SUR1 and Inward rectifier K+ channel Kir6.2 at high affinity state with 2 mM MgATP. The format is cell-based.
A short description of data set [3]: Half life after oral administration to Sprague-Dawley rats. The note with it: rat, in vivo. It counts as ADME, organism-based. In outline:
(§2)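 Cassette dosing, two compounds per cassette, in Sprague–Dawley rats of about 180 g, n = 2. iv doses 0.5 or 0.89 mg/kg; oral doses 1.89 or 2.0 mg/kg. Vehicle 0.1 M potassium phosphate pH 8.0, or PEG 300 based. Heart-puncture sampling, one rat per point. Plasma levels by LC/MS/MS; noncompartmental analysis.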

The species entered for data set [4] is Rattus norvegicus. Nature of the data set: Ability to relax phenylephrine-contracted rat aorta rings. It counts as functional.
Data set [5] is filed under the species Rattus norvegicus. Briefly: Reduction in plasma insulin in 30 min post-injection in rat. It counts as functional. Set-up: concentration or dose not given beside the values. In outline: (§3)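 Postprandial male Sprague–Dawley rats, 280–320 g, under Hypnorm/Dormicum at 37 °C. 3 mg/kg iv bolus over 20 s via jugular cannula (0.3 mg/kg for one compound), dissolved in 0.15% NaOH and saline. Blood taken every 5–10 min from 15 min pre- to 30 min postinjection. Plasma insulin by ELISA, as % reduction from pre-dose level. 2–4 animals.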

Data set [6] addresses T1, Sulfonylurea receptor 1, Kir6.2. Briefly: Inhibition of [3H]glibenclamide binding to HEK293 cells co-expressing human Sulfonylurea receptor SUR1 and Inward rectifier K+ channel Kir6.2 without ATP. The format is cell-based. The gist of the method: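 Membranes from HEK293 cells stably expressing human SUR1/Kir6.2 (100 µg/mL protein) incubated 1 h at 37 °C with 1 nM [3H]glibenclamide in 30 mM HEPES pH 7.4, here without MgCl2 and ATP. Nonspecific binding with 10 µM glipizide. Rapid filtration, scintillation counting; IC50 by one- or two-site sigmoid nonlinear regression.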

The subject of data set [7] is βTC6 cells (Mus musculus). Briefly: Inhibition of glucose-stimulated insulin release from βTC6 cells.
Data set [8] is described as follows: Changes in potassium fluxes assessed in the glucose responsive insulin-producing murine cell line beta-TC3. The format is functional, cell-based, Mus musculus. In outline: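 βTC3 membrane potential read as DiBAC4(3) fluorescence at 0.01, 0.1, 1, 10 and 100 µM, four wells each. Signal normalized to each well's initial value and expressed as fractional fluorescence change over 45 min incubation. EC50 from four-parameter nonlinear fit; mean ± SEM of at least three independent experiments.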

A short description of data set [9]: Oral bioavailability in rat (Sprague-Dawley). The format is ADME, organism-based. The note with it: Sprague-Dawley, in vivo. In outline: as §2
The nature of data set [10]: Acid dissociation constant was determined. The format is ADME. In outline:
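Potentiometric titration from pH 2 to 10.5 in 80% MeOH cosolvent. Three titrations on the same sample, with 0.15 M KCl added before the second. psKa values extrapolated to 0% cosolvent by Yasuda–Shedlovsky.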

The species named for data set [11] is Rattus norvegicus. Nature of the data set: Maximum reduction in plasma insulin in rat. The format is functional. In outline: as §3
Data set [12] concerns the target T1, Sulfonylurea receptor 1, Kir6.2. Briefly: Inhibition of [3H]glibenclamide binding to HEK293 cells co-expressing human Sulfonylurea receptor SUR1 and Inward rectifier K+ channel Kir6.2 at low affinity state with 2 mM MgATP. The format is cell-based.
Data set [13] is filed under the species Rattus norvegicus. Nature of the data set: Inhibition of glucose-stimulated insulin release from Wistar rat islets. The format is functional. In outline: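 Isolated rat islets held overnight in RPMI, 10% FCS, 11 mM glucose, then 10 islets/well overnight in DMEM, 10% FCS, 3 mM glucose. Run like the βTC6 assay (60 min NN buffer preincubation, 3 h with 22 mM glucose and serial dilutions) without IBMX. Insulin by in-house ELISA.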

The species named for data set [14] is Rattus norvegicus. Nature of the data set: Maximum change in MAP in rat. It counts as functional. In outline: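 Anaesthetized male Sprague–Dawley rats given 3 mg/kg iv bolus (0.3 mg/kg for one compound) in 0.15% NaOH/saline via jugular cannula. Maximal percent change in mean arterial pressure over 5 min after dosing; mean ± SEM, 2–4 animals.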
Data set [15] relates to Beta-TC6. Nature of the data set: Ability to inhibit the release of insulin from the mouse beta-TC6 cell line. The format is functional, cell-based. The gist of the method: as §1
The species named for data set [16] is Rattus norvegicus. Briefly: Effective concentration require for relaxation of rat aorta rings. It counts as functional.
The test system of data set [17] is Beta-TC6. Briefly: Maximum inhibition of glucose stimulated insulin release from mouse beta-TC6 cells at 10 uM in vitro. It counts as functional.

Where only a bound is given, the exact number is not on record here.

T1 sequence (Q14654 whole entry): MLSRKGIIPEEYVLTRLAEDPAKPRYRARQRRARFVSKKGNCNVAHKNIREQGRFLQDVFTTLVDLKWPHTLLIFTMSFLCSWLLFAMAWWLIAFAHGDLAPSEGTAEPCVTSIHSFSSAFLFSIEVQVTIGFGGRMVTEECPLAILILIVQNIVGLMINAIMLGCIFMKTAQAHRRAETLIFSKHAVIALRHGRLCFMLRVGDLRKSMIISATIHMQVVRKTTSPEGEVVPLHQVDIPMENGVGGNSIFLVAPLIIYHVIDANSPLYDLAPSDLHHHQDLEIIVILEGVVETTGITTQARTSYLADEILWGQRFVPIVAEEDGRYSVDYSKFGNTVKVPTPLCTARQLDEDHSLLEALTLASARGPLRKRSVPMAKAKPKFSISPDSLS
T1 sequence (Q09428 whole entry): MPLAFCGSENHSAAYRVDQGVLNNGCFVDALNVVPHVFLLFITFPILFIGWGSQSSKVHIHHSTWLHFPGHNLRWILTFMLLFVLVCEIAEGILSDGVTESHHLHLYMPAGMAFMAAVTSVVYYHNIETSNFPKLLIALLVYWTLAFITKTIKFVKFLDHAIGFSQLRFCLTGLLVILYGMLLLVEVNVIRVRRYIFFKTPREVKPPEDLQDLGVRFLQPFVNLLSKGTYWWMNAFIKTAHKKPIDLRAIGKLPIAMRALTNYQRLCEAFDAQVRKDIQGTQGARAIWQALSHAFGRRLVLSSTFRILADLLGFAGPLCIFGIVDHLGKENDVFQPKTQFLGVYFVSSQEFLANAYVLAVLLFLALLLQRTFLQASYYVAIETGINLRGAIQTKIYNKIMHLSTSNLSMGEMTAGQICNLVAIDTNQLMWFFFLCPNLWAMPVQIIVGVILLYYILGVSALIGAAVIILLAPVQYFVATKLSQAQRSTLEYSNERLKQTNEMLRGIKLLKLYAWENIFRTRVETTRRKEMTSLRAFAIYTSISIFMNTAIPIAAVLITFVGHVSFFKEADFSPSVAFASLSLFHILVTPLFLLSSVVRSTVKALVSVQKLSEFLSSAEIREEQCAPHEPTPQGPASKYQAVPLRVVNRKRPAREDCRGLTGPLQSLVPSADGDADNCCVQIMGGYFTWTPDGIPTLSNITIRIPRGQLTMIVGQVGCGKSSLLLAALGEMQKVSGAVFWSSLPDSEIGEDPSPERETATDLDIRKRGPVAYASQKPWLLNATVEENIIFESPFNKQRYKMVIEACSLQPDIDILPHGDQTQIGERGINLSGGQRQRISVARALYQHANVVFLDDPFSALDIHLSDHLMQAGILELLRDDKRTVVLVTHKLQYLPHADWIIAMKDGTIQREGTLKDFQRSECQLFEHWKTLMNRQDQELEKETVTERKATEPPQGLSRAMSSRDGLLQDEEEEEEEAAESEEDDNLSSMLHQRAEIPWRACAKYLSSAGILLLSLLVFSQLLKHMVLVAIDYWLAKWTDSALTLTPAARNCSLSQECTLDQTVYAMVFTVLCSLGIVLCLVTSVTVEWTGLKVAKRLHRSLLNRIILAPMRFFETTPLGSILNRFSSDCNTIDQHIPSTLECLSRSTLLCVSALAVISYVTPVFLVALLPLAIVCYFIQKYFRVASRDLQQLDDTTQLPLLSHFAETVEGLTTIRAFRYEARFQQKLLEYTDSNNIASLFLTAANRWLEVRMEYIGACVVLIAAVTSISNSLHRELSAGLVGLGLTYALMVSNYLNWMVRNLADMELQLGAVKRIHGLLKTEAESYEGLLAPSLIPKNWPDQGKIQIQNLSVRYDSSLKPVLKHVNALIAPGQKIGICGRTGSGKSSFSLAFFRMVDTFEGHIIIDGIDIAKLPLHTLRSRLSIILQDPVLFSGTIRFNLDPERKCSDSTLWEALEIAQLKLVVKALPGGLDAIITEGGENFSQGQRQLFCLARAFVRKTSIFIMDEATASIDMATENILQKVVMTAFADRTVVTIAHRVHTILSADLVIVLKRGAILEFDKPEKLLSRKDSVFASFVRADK

Turning to `CC[C@@H](C)NC1=NS(=O)(=O)c2sc(Cl)cc2N1`, the Emax (in the data set with Beta-TC6 [1]; in data set [7]) was 82% in each case. For the same compound, the IC50 (commonly the point on the concentration scale where inhibition reaches its midpoint) stood at 0.64 µM in data set [2]; 487 µM in data set [6]; 224 µM in data set [12]; 0.06 µM in the data set filed under Rattus norvegicus [13]; 0.24 µM with Beta-TC6 [15]. Further, the half-life (as a rule, how long it takes for the measured level to halve) in [3] is 2.72 h. The figures for the EC50 (in the data set filed under Rattus norvegicus [4]; in data set [8]) were 70 µM and 0.3 µM, respectively. The figures for the Reduction in the data set filed under Rattus norvegicus [5] and in the data set filed under Rattus norvegicus [11] were 94% and 97%, respectively. The bioavailability (usually the share of a dose that reaches the circulation, judged against a reference dose that is usually intravenous) in data set [9] was found to be 90%. Also, the pKa (commonly the pH at which an ionisable group is half protonated) in [10] worked out at 8.54. Besides, the Change in the data set filed under Rattus norvegicus [14] is -17%.
Consider `CNC1=NS(=O)(=O)c2sc(Cl)cc2N1`, for which the EC50 (as a rule, the concentration at which the effect is half-maximal) in the data set listed under Rattus norvegicus [16] is 17.3 µM; in the data set listed under Rattus norvegicus [4], 17.3 µM; in [8], greater than 100 µM. Also, the Emax (as a rule, the greatest response seen or fitted, relative to the assay's reference) at 10 µM in the data set on Beta-TC6 [17] came to 35%. The compound also gave an IC50 in the data set on Beta-TC6 [15] of 21.2 µM.

The record behind these values is ChEMBL document CHEMBL1135780, “6-Chloro-3-alkylamino-4H-thieno[3,2-e]-1,2,4-thiadiazine 1,1-dioxide derivatives potently and selectively activate ATP sensitive potassium channels of pancreatic beta-cells” (J Med Chem, 2002).
